Assay results reported in ChEMBL document CHEMBL4765242, “Novel Triapine Derivative Induces Copper-Dependent Cell Death in Hematopoietic Cancers” (J Med Chem, 2019).
Active and inactive are the calls of the source. The rule behind the calls is not given here.

Key:
Jurkat = assay: Potency index, ratio of triapine IC50 to test compound IC50 for human Jurkat cells assessed as reduction in cell viability incubated for 48 hrs by cell-titer-Glo luminescent cell viability assay; format: functional
Outline: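 Cells were exposed to increasing concentrations of triapine or of the test compound in parallel. Viability was read by CellTiter-Glo luminescence 48 h after treatment, relative to vehicle-treated cells. IC50 was fitted by non-linear regression to a standard sigmoidal dose-response model, and the index was taken from the two IC50s.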

MV4-11 [1] = assay: Induction of mitochondrial stress in human MV4-11 cells assessed as reduction in basal respiration in incubated for 24 hrs in presence of oligomycin/FCCP/antimycin/rotenone by seahorse XF96 analyser based assay; format: functional, cell-based
MV4-11 [2] = assay: Induction of apoptosis in human MV4-11 cells assessed as live cells incubated for 24 hrs by Annexin-V/FITC and propidium iodide staining based flow cytometry (reference value: 90.1 %); format: functional
Outline: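 Cells exposed to compound for 24 h with or without Cu2+, then Annexin V-FITC/propidium iodide double staining and flow cytometry.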

`COc1cc2nc(N/N=C3\CCCc4cccnc43)sc2cc1OC` was tested, and the “Ratio IC50” value (Jurkat) was 10, the Activity (MV4-11 [1]) was “Active” and the Activity (MV4-11 [2]) was 79.2%.
